System: MS2 coat protein
Assay: apparent Kd, MS2 coat protein; higher = weaker binding; RNA-MaP array; FMN 200 µM where present
Summary of the method: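 Stalled E. coli RNA polymerase transcribed each design on Illumina sequencing-chip clusters. The clusters were titrated with SNAP-549-labelled MS2 coat protein, starting at 0.7 or 1.5 nM and doubling up to 3 µM, first without ligand and then with constant ligand, in 100 mM Tris-HCl pH 7.5, 80 mM KCl, 4 mM MgCl2, BSA, DTT, yeast tRNA and Tween-20. Green signal was normalised to red-channel RNA signal and to the control-cluster median Fmax. The apparent Kd is the median of filtered binding-curve fits made for each cluster.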

[1] = designed as: OFF switch for flavin mononucleotide, no ligand
[2] = ligand present: flavin mononucleotide, designed as: OFF switch for flavin mononucleotide
[3] = designed as: ON switch for flavin mononucleotide, no ligand
[4] = ligand present: flavin mononucleotide, designed as: ON switch for flavin mononucleotide

AAAAAACAUGAGGAUCACCCAUGUCAGGAUAUUCGAAAAAAAAAAAAAAAAAAAAAAAGGAGAAGGGACGAAAA
apparent Kd [1]: 0.0601 µM
apparent Kd [2]: 0.05 µM

GGCUACGUUUCGUAGCAGCUAGGUGAGGAUAUUCAAUUUUUCACAUGAGGAUCACCCAUGUAUGUGAAGAAGGCGCCUAGAAAU
apparent Kd [3]: 0.0118 µM
apparent Kd [4]: 0.00504 µM

ACAUGAGGAUCACCCAUGUAUACAUAGGAUAUUGGUGAUCAGGCAUGUUUUACAGGAUAUGUCUGCGAGAAGGAUGCACGUUGC
apparent Kd [3]: 0.81 µM
apparent Kd [4]: 0.452 µM

GCACGAUAUCAGGAUAUGACUAGCUGCGGCUAGUCAGAAGGGAUGACAUGAGGAUCACCCAUGUGAUCACGUGC
apparent Kd [1]: 0.0576 µM
apparent Kd [2]: 0.0787 µM

UUAUUAUAUGUAGGAUAUGCAUAUUAUUAUUAUGCAGAAGGACAUGAGGAUCACCCAUGUAUGUUGUUAUUAUAUAUUAUAUAU
apparent Kd [1]: 0.0252 µM
apparent Kd [2]: 0.0345 µM

GAUCAACAUGAGGAUCACCCAUGUCAGGAUAUGAUACUAUGUACUUCGGUACAUAGUAUCAGAAGGGACAGAUC
apparent Kd [1]: 0.122 µM
apparent Kd [2]: 0.296 µM

ACACGGUAUGUAGGAUAUGCAUAGCAUUGCUAUGCAGAAGGACAUGAGGAUCACCCAUGUAUGUAUUCCAUACUAAUCCCGUGU
apparent Kd [1]: 0.00549 µM
apparent Kd [2]: 0.00558 µM

GUAGCAUACCGAGGAUAUUCAUAUAAUAAAUAAACAUGAGGAUCACCCAUGUGGCGAAAGCCUAGGGAGAAGGCGGAAUGCUAC
apparent Kd [3]: 0.24 µM
apparent Kd [4]: 0.0226 µM

GGAUAGGACAGAGGAUAUACGUGCUAGAGAUCCUAGCAAAAUUUCCUCACAUGAGGAUCACCCAUGUAGAAGGCUGUCCUAUCG
apparent Kd [1]: 0.0155 µM
apparent Kd [2]: 0.417 µM

UGUCAUUUACAGAAGGGUAGUUGGGUUUUACAUGAGGAUCACCCAUGUUUUACAGGAUAUGUGUUUUGUUACUAUUAAAGUUCA
apparent Kd [1]: 0.0665 µM
apparent Kd [2]: 0.123 µM

UAAGUCGAGAAGAUAAUAAUGAAUACAUGAGGAUCACCCAUGUAGGAUAUGCAGUGGAAUACACUGCAGAAGGACAUACUCGAC
apparent Kd [1]: 0.0143 µM
apparent Kd [2]: 0.0169 µM

AGUGUAGAGGUGAAGCGAAUUACUGAGGAUAUGACAUGAGGAUCACCCAUGUACACAUCCUCAGGUCAGAAGGCAGUGGUUCUU
apparent Kd [1]: 0.00562 µM
apparent Kd [2]: 0.0048 µM

UUAUUAUAUGUAGGAUAUGCAUAUUGUUAUUAUGCAGAAGGACAUGAGGAUCACCCAUGUAUAUUAUUAUUAUAUAUUAUAUAU
apparent Kd [1]: 0.0294 µM
apparent Kd [2]: 0.0488 µM

GUCGGAAACGACAAAAGUAGCAUAGGAGAAGGUUCAUUAAACAUGAGGAUCACCCAUGUAAUUGGGAAGGAUAUCCUAUGCUAC
apparent Kd [3]: 0.0162 µM
apparent Kd [4]: 0.00916 µM

AGCGAUGCAGGAUAUCCGCGGCUACACAUGAGGAUCACCCAUGUUAGGGUCGUGUUGCCAGGAGAAGGGCAAGGAU
apparent Kd [1]: 0.0288 µM
apparent Kd [2]: 0.0781 µM

UAUUAAUGCAAGGAUAUGCUUUUAAUUUUUUUUGCAGAAGGUGCAACAUGAGGAUCACCCAUGUUUCCGGGUAU
apparent Kd [1]: 0.0265 µM
apparent Kd [2]: 0.0391 µM

GGAUAGUGAGGAUAUCGAUGUUAGGAGGAGGAGGUAGGAGGCGAGAAGGCACAUGAGGAUCACCCAUGUAUGGU
apparent Kd [1]: 0.0318 µM
apparent Kd [2]: 0.0294 µM

UAUUAACACGAAGGAUAUGCUUACAUGAGGAUCACCCAUGUAUGUAUAUUGAUCCAGAUUUUUGAGCAGAAGGUCGUGAGUAAA
apparent Kd [1]: 0.0353 µM
apparent Kd [2]: 0.141 µM

AAUAAUAAUGUCAGGAUAUCUAGAGCCUCGGCUCUAGAGAAGGGACAUGAGGAUCACCCAUGUCACUCAAUAAU
apparent Kd [1]: 0.0179 µM
apparent Kd [2]: 0.0243 µM

UAAGUGUGAGGAUAUGGUAAAGAUAAGAUGAUGAAAGAACUCCAGAAGGCACAUGAGGAUCACCCAUGUAGAUG
apparent Kd [1]: 0.0394 µM
apparent Kd [2]: 0.141 µM

UCCUCACAUGAGGAUCACCCAUGUGAGGAUAUCAGCGCGUACGGGUUUCCGUAGUGUUUGAGAAGGCAUUUGGG
apparent Kd [1]: 0.0166 µM
apparent Kd [2]: 0.029 µM

GCCAGGGAUUCAGGAUAUAUUAGCCGAGGCCGCGUAGAAGGGAAAUCCUGACAUGAGGAUCACCCAUGUCGACCCGCCUUCCUA
apparent Kd [3]: 0.0467 µM
apparent Kd [4]: 0.0456 µM

AAAUAGACAGGAUAUGCAUGAAAAUUAAAAAAAAAAAAAAAACAUGAGGAUCACCCAUGUAGAAGGGUCAAAAA
apparent Kd [1]: 0.107 µM
apparent Kd [2]: 0.0995 µM

AAAUAUAAGCGAGGAUAUAUACAUGAGGAUCACCCAUGUCCCAUGUCAUGAGCAUCAGCCAUGUAGUAGAAGGCGCACAUGAGG
apparent Kd [1]: 0.1 µM
apparent Kd [2]: 0.0535 µM

AGUACUCAAAGAGUACCCAUACGGACAUGAGGAUCACCCAUGUAGGAUAUGCUACUCAAAGAGUAGUAGAAGGACAUGUUCCUC
apparent Kd [1]: 0.0124 µM
apparent Kd [2]: 0.0436 µM

GUGGAUAGACGCCCACGUGAGACAUGAGGAUCACCCAUGUACAGAAGGUGGAGCGUUAAUGGUGCCAAGGAUAUGUACAUAAGG
apparent Kd [2]: 0.00511 µM

GAAGGCUGGUAGAAGGAUCCUCACAUGAGGAUCACCCAUGUAACAGCGGAUAGGAUAUACCGUCUUUCAUGUUGGUCUCCCUAA
apparent Kd [3]: 0.461 µM
apparent Kd [4]: 0.0466 µM

UUUUAACAUGAGGAUCACCCAUGUGAGGAUAUCGAAAUUUAUAUUAAUAUUUAUAAAACGAGAAGGCACAUUUU
apparent Kd [1]: 0.104 µM
apparent Kd [2]: 0.0828 µM

GUGCUUAACUAGAAGGCCGAUAGCAAAGCUAUCGGAGGAUAUGGGUUCCGGAAACGGACAUGAGGAUCACCCAUGUGGCACAAA
apparent Kd [3]: 0.121 µM
apparent Kd [4]: 0.0146 µM

ACAUGAGGAUCACCCAUGUUAAGCGAGGAUAUUUCACUGCACAUGAGGUUCGCCCAUGUCCUGCGGAAGAAGGUGCGAAUAAUU
apparent Kd [3]: 0.0334 µM
apparent Kd [4]: 0.0171 µM

ACAGCUGAAGGAUAUACUUGGGAAAAAAAAAAAAAAAAAAAACAUGAGGAUCACCCAUGUAGAAGGUCAGCUGA
apparent Kd [1]: 0.103 µM
apparent Kd [2]: 0.06 µM

AAAAAAAAAACUGAGGAUAUCAGGGAUGGUACAUGAGGAUCACCCAUGUUGGCGGGCGAAGAAACUGAGAAGGCAGAAAAAAAAAA
apparent Kd [3]: 0.114 µM
apparent Kd [4]: 0.111 µM

CGAUAGUGUAGUUAUCCGUAGCGAACAUGAGGAUCACCCAUGUAGGAUAUGUUACUAAACUAGUAACAGAAGGGCAUGAGUCUU
apparent Kd [1]: 0.0286 µM
apparent Kd [2]: 0.0756 µM

UAUUAGUGAGGAUAUGAGUCGUAGAACAAUAGUACUACGUCUCAGAAGGUACAUGAGGAUCACCCAUGUUCCUU
apparent Kd [1]: 0.0127 µM
apparent Kd [2]: 0.0144 µM

AGGAGAAAUGUAGGAUAUGGGCGGAUAUAUGGGCAAAGCGCAUAUAUCCGCCCAGAAGGACAUGAGGAUCACCCAUGUUUCCCU
apparent Kd [1]: 0.0111 µM
apparent Kd [2]: 0.0133 µM

UCUGCAUAGUCAGGAUAUGCAAAAUUUAUUUUCUUCGGAAAAUAAAUAACAUGAGGAUCACCCAUGUAGAAGGGACUGUGCAGA
apparent Kd [1]: 0.0169 µM
apparent Kd [2]: 0.0147 µM

GGUUGGCGAGGAUAUACAUGAGGAUCACCCAUGUGGUCCUGCGGUGGUGUCGCCCUUUGUAGAAGGCGCGGGUC
apparent Kd [1]: 0.0591 µM
apparent Kd [2]: 0.0566 µM

AAUAACAGAGGAUAUACUAUUUUAUGUGUUUGUUGUUUUGAACAUGAGGAUCACCCAUGUAGAAGGCUGAUUGA
apparent Kd [1]: 0.0426 µM
apparent Kd [2]: 0.0453 µM

UAUGGUUAAGUCAGGAUAUACGUGCAGUUAUCUGAGUAGAAGGGACAUGAGGAUCACCCAUGUAUGGUAGUGUU
apparent Kd [1]: 0.0753 µM
apparent Kd [2]: 0.0864 µM

CUGAGCUGAGGAUAUACAUGAGGAUCACCCAUGUUAAGCAGCUAGCGUAAAAGCAGAUGUAGAAGGCAGUUCGG
apparent Kd [1]: 0.0189 µM
apparent Kd [2]: 0.0203 µM

AUGUUACAUGAGGAUCACCCAUGUGAGGAUAUGUGUACCGGUAAAAAAGUGUUUGGCCACAGAAGGCAUUUGGA
apparent Kd [1]: 0.0287 µM
apparent Kd [2]: 0.0269 µM

GUCCUCGGCGAGGAUAUCGGGCGGGUUUUUGUUUGAGAAGGCGUGACAUGAGGAUCACCCAUGUGGCGCGUGGG
apparent Kd [1]: 0.0416 µM
apparent Kd [2]: 0.0593 µM

AUUGUGUGAGGAUAUUAGUAGUAGAUAAAUGGAGUUGUAACUGAGAAGGCACAUGAGGAUCACCCAUGUUCCUU
apparent Kd [1]: 0.0187 µM
apparent Kd [2]: 0.0246 µM

AAAAGUAGAGGAUAUACAUGAGGAUCACCCAUGUAGAAAGGAAGUGUAUAUAUGGCAUGUAGAAGGCUACAUGA
apparent Kd [1]: 0.0321 µM
apparent Kd [2]: 0.0344 µM

AAACAUGUCCGAGGAUAUCUGGAAACAUUUUCAAGAGAAGGCGGACAUGAGGAUCACCCAUGUCUCUCCUCAUCAACUACAAAU
apparent Kd [1]: 0.0212 µM
apparent Kd [2]: 0.181 µM

CAGUUAAAAGUGAGGUCUUCGACAUGAGGAUCACCCAUGUACGAGGAUAUGUAAUAUACGGUAUAGCAGAAGGCGUAUGGGUGU
apparent Kd [1]: 0.0209 µM
apparent Kd [2]: 0.0469 µM

CUUUUGUGAGGAUAUUAGUAGUAAAUUAAUAAAAUUACUACUGAGAAGGCACAUGAGGAUCACCCAUGUUCCUC
apparent Kd [1]: 0.0307 µM
apparent Kd [2]: 0.19 µM

GUGCCUUGGGAGAAGGUUAUAUGCAAAGCAUUUAAAGGAUAUUCAUACCGGAAACGGACAUGAGGAUCACCCAUGUGGCACAAA
apparent Kd [3]: 1.28 µM
apparent Kd [4]: 0.128 µM

Reference: the EternaBench riboswitch data
